Experimental data reported in publication PMC3288198 (ACS Chemical Biology, 2011).
Read-outs that look alike come from different tables or passages of the source.

Experiments:
Format in all cases: biochemical
HDAC3/N-CoR2 = HDAC3/N-CoR2 (Homo sapiens, UniProt O15379); experiment: HDAC deacetylase homogenous fluorescence assay, HDAC3
Summary of the method: (§1)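 Baculovirus-expressed recombinant human enzyme (HDAC3 as HDAC3/N-CoR2 complex) incubated with serially diluted test compound over a 12-point titration. Substrate: acetylated AMC-K(Ac)GL. Deacetylated product cleaved by lysine peptidase to free MCA, read at ex 355/em 460 nm. Data normalised to control plate by plate. IC50 and SD from non-linear regression; Ki via Cheng-Prusoff, Ki = IC50/(1+[S]/Km).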

HDAC6 = molecular target: T1, HDAC6 (Homo sapiens, UniProt Q9UBN7); experiment: HDAC deacetylase homogenous fluorescence assay, HDAC6
T1 sequence (Q9UBN7 1-1215): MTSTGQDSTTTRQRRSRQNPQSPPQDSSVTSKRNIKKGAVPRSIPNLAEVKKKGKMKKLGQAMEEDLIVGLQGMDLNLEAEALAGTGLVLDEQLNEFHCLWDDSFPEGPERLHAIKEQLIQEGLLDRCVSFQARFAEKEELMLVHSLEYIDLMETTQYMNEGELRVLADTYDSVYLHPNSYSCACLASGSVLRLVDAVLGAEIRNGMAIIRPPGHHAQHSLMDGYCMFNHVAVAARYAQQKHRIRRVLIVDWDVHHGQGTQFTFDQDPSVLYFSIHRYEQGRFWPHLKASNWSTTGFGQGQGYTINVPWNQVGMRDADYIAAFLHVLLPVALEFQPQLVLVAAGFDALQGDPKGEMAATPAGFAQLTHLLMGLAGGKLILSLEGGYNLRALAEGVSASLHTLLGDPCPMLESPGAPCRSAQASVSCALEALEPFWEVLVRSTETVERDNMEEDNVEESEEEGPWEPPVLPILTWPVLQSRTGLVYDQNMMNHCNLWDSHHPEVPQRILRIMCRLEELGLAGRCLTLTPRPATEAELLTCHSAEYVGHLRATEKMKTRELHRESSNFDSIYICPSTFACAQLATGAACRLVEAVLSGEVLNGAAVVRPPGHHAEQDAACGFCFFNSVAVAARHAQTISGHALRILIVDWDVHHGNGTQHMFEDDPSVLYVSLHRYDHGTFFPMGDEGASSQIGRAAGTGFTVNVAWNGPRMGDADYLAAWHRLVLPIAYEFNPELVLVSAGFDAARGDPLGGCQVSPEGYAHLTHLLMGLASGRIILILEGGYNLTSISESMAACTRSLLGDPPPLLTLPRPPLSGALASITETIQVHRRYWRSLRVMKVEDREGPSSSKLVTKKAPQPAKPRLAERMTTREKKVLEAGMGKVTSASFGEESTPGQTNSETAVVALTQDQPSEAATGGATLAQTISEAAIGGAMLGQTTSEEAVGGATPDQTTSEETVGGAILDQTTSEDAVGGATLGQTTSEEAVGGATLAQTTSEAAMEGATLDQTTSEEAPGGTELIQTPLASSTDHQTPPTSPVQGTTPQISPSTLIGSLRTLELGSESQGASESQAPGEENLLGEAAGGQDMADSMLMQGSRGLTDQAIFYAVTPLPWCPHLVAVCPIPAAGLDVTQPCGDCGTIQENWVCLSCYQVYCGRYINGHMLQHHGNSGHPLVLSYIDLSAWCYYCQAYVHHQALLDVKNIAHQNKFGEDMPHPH
Summary of the method: as §1

HDAC7 = molecular target: T2, HDAC7 (Homo sapiens, UniProt Q8WUI4); experiment: HDAC deacetylase homogenous fluorescence assay, HDAC7
T2 sequence (Q8WUI4 1-952): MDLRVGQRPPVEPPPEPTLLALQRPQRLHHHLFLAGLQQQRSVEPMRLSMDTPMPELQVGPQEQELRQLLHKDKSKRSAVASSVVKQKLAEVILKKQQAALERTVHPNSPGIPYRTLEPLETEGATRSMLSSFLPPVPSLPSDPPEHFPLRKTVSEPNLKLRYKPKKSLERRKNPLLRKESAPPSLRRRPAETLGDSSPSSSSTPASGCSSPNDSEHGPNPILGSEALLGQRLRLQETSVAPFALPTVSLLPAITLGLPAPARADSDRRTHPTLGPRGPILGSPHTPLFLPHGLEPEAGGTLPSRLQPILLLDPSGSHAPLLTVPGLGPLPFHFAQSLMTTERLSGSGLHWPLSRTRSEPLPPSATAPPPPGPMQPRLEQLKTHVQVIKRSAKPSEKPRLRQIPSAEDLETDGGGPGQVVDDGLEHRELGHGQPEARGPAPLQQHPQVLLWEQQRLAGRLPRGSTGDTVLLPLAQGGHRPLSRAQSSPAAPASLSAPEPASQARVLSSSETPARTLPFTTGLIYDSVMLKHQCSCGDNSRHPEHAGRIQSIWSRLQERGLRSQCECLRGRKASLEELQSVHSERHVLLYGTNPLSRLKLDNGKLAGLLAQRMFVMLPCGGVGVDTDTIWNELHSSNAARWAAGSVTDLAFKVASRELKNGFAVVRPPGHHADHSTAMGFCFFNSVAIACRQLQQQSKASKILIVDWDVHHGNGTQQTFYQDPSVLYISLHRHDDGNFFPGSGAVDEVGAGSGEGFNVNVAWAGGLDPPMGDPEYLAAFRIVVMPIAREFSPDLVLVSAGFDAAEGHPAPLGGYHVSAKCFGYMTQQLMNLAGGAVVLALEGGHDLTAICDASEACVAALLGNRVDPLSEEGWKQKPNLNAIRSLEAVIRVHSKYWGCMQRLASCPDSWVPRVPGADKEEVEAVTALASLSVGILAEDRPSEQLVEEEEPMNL

HDAC9 = HDAC9 (Homo sapiens, UniProt Q9UKV0); experiment: HDAC deacetylase homogenous fluorescence assay, HDAC9
Summary of the method: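 Recombinant human enzyme (HDAC5, 8, 9 baculovirus-expressed) incubated with serially diluted test compound over a 12-point titration. Substrate: trifluoroacetylated AMC-K(TFA)GL. Peptidase development releases MCA, read at ex 355/em 460 nm. Activity normalised to plate controls. IC50 and SD by non-linear regression; Ki by Cheng-Prusoff, Ki = IC50/(1+[S]/Km).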

HDAC11 = molecular target: T3, HDAC11 (Homo sapiens, UniProt Q96DB2); experiment: HDAC deacetylase homogenous fluorescence assay, HDAC11
T3 sequence (Q96DB2 1-347): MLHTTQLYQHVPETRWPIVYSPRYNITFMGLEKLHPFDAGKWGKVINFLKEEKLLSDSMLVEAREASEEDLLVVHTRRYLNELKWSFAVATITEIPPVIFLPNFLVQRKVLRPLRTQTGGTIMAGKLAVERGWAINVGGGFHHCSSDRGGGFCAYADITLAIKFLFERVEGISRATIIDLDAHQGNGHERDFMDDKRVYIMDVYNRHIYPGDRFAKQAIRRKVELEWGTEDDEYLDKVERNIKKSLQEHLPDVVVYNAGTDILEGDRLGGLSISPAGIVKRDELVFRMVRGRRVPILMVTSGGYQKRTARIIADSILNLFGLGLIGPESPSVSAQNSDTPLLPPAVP

[1] = read-out: HDAC3 IC50, 12 point titration, acetylated substrate
[2] = read-out: HDAC3 Ki, converted from IC50 using Cheng-Prusoff equation
[3] = read-out: HDAC6 IC50, 12 point titration, acetylated substrate
[4] = read-out: HDAC6 Ki, converted from IC50 using Cheng-Prusoff equation
[5] = read-out: HDAC7 IC50, 12 point titration, trifluoroacetylated substrate
[6] = read-out: HDAC7 Ki, converted from IC50 using Cheng-Prusoff equation
[7] = read-out: HDAC9 IC50, 12 point titration, trifluoroacetylated substrate
[8] = read-out: HDAC9 Ki, converted from IC50 using Cheng-Prusoff equation
[9] = read-out: HDAC11 IC50, 12 point titration, trifluoroacetylated substrate

Chain of HDAC3/N-CoR2 (O15379 whole entry): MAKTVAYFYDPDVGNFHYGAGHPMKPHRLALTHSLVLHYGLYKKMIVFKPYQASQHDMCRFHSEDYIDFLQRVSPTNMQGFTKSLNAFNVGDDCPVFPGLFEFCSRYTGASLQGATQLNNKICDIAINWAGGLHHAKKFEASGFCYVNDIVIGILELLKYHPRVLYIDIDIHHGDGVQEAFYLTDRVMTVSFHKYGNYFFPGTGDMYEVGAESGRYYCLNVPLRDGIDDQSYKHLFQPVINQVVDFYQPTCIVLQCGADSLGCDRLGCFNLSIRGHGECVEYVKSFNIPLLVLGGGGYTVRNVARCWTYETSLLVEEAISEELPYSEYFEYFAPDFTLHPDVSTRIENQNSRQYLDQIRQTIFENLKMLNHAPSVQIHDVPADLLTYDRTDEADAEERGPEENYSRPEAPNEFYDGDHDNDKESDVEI
Chain of HDAC3/N-CoR2 (Q9Y618 395-489 partner limits assumed): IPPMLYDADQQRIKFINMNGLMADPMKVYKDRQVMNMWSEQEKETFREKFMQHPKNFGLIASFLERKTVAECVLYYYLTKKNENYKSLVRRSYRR
Chain of HDAC9 (Q9UKV0 whole entry): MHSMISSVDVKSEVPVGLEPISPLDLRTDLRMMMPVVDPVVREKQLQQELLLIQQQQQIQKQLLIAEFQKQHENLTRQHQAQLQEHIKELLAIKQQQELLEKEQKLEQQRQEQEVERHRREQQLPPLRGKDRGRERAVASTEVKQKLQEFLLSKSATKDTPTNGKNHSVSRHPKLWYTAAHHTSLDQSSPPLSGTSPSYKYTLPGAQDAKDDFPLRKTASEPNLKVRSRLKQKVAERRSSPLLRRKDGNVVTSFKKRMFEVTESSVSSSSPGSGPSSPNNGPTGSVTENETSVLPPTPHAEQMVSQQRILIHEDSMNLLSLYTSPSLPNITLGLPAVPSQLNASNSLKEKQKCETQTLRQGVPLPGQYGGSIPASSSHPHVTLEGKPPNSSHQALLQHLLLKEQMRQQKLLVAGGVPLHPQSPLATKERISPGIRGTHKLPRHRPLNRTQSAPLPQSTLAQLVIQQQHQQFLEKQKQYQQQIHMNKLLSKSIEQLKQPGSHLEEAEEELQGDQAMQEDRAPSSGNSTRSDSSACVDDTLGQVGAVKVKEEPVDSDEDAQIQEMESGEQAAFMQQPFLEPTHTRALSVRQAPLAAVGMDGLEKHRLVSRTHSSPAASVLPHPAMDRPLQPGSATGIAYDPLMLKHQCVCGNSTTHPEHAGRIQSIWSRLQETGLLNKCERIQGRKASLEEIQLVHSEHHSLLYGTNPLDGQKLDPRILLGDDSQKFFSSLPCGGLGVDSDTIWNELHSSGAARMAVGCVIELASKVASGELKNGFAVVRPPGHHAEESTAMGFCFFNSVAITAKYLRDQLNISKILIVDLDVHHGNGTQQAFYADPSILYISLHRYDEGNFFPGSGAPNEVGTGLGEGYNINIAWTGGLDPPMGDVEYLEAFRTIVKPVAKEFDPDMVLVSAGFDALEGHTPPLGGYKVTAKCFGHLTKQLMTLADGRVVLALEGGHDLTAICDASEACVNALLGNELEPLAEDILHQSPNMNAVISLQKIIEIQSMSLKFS

`OC[C@H]1O[C@H]([S-])[C@H](O)[C@@H](O)[C@@H]1O.[Au+]` [Aurothioglucose, 1-thio-D-glucopyronaose gold salt] was tested, and the IC50 (HDAC3/N-CoR2; [1]) was 11.5 ± 3.2 µM, the Ki (HDAC3/N-CoR2; [2]) was 1.23 µM and the IC50 (HDAC6; [3]) was 14.4 ± 5.8 µM. The Ki (HDAC6; [4]) was 3.49 µM, the IC50 (HDAC7; [5]) was 22.4 ± 4.4 µM and the Ki (HDAC7; [6]) was 6.35 µM. The IC50 (HDAC9; [7]) was 2.8 ± 0.1 µM, the Ki (HDAC9; [8]) was 1.19 µM and the IC50 (HDAC11; [9]) was > 180 µM.

Work on `O=c1c2ccccc2[se]n1-c1ccccc1` [Ebselen, 2-phenyl-1,2-benzisoselenazol-3(2H)-one] yielded an IC50 (HDAC3/N-CoR2) of 2.1 ± 1.5 µM, a Ki (HDAC3/N-CoR2) of 0.23 µM and an IC50 (HDAC6) of 12.8 ± 2.6 µM. It also gave a Ki (HDAC6) of 3.1 µM, an IC50 (HDAC7) of 10.9 ± 2.2 µM and a Ki (HDAC7) of 3.09 µM. It also gave an IC50 (HDAC9) of 0.97 ± 0.5 µM, an IC50 (HDAC11) of 22.5 ± 2.4 µM and a Ki (HDAC11) of 4.41 µM.

In the case of `NC(N)=Nc1ccc2[nH]c3c(c2c1)C[C@@]1(O)[C@H]2Cc4ccc(O)c5c4[C@@]1(CCN2CC1CC1)[C@H]3O5` [GNTI, guanidinyl-naltrindole di-trifluoroacetate], the IC50 (HDAC3/N-CoR2; [1]) is reported as 22.7 ± 3.1 µM, the Ki (HDAC3/N-CoR2; [2]) is reported as 2.43 µM and the IC50 (HDAC6; [3]) is reported as > 180 µM. The IC50 (HDAC7; [5]) was 18.9 ± 1 µM, the Ki (HDAC7; [6]) was 5.36 µM and the IC50 (HDAC9; [7]) was 12.3 ± 1.7 µM. For the same molecule, the Ki (HDAC9; [8]) was 5.23 µM and the IC50 (HDAC11; [9]) was > 180 µM.

For `O=C1C(SCCO)=C(SCCO)C(=O)c2ccccc21` [NSC-95397, 2,3-bis[(2-Hydroxyethyl)thio]-1,4-naphthoquinone], the IC50 (HDAC3/N-CoR2) was > 100 µM, the IC50 (HDAC6) was 12.7 ± 2.5 µM and the Ki (HDAC6) was 3.07 µM. For the same molecule, the IC50 (HDAC7) was 13.1 ± 4.3 µM, the Ki (HDAC7) was 3.72 µM and the IC50 (HDAC9) was 4.8 ± 1.4 µM. It also gave a Ki (HDAC9) of 2.04 µM, an IC50 (HDAC11) of 37.8 ± 1.4 µM and a Ki (HDAC11) of 7.41 µM.

Molecule `COc1ccc2c(c1)CC[C@@H]1[C@@H]2CC[C@]2(C)[C@@H](NCCCCCCN3C(=O)C=CC3=O)CC[C@@H]12` [U-73122, 1-[6-[[(17beta)-3-methoxyestra-1,3,5([10])-trien-17-yl]amion]hexyl]-1H-pyrrole-2,5-dione] has an IC50 (HDAC3/N-CoR2; [1]) of 6.2 ± 4 µM, a Ki (HDAC3/N-CoR2; [2]) of 0.66 µM and an IC50 (HDAC6; [3]) of 45.2 ± 12.6 µM. For the same molecule, the Ki (HDAC6; [4]) was 11 µM, the IC50 (HDAC7; [5]) was > 180 µM and the IC50 (HDAC9; [7]) was 29.8 ± 5.6 µM. The Ki (HDAC9; [8]) was 12.7 µM and the IC50 (HDAC11; [9]) was > 180 µM.
